Published values collected from several papers.
Compare with care: the assays were run in different laboratories.
Target: Tyrosine-protein kinase BTK (BTK, Homo sapiens, UniProt Q06187)

| SMILES | test | setting | endpoint | result |
| --- | --- | --- | --- | --- |
| Cn1cncc1[C@@](O)(COc1ccc(C#N)cc1-c1ccc(OC(F)(F)F)cc1)c1ccc(C#N)cc1 | cell-free assay, competition with immobilised ligand | 1 µM | remaining binding | 82% |
| C#Cc1n[nH]c2c(-c3cn(C(C)c4ccccn4)c(=O)[nH]c3=O)cc(F)cc12 (centres unmarked) | enzyme activity, inhibitor | 1 µM | inhibition | 1.7% |
| O=c1[nH]c2ccccc2n1C1CCN(Cc2ccc(-c3[nH]c4cc5ncnc5cc4nc3-c3ccccc3)cc2)CC1 | cell-free assay | 0.5 µM | remaining signal | 98.4% |
| COc1ncccc1-c1cnn2ccc(N3CCN(C(=O)OC(C)C)CC3)nc12 | binding, competition with immobilised ligand | 1 µM | remaining binding | 68% |
| Cc1nn(C)cc1-c1nc2c(N3CCN(Cc4ccc(Cl)cc4)CC3)c(Cl)cnc2[nH]1 | binding, competition with immobilised ligand | 1 µM | remaining binding | 100% |
| N#CC1(c2ccccn2)CCN(Cc2cc(C(=O)O)c(=O)n3ccccc23)CC1 | cell-free assay, competition with immobilised ligand | 1 µM | remaining binding | 100% |
| CC(C)(C)c1cc(C=C(C#N)C#N)cc(Br)c1O | enzyme activity, inhibitor | 0.5 µM | remaining activity | 101% |
| Nc1ncc(-c2nc(N3CCOCC3)nc(N3CCOCC3)n2)c(C(F)F)n1 | binding, competition with immobilised ligand | 10 µM | remaining binding | 26% |
